Measurements from ChEMBL document CHEMBL4043186, “Design, synthesis, anti-inflammatory activity, and molecular docking studies of perimidine derivatives containing triazole” (Bioorg Med Chem Lett, 2017).

Assays:
RAW264.7 [1] = test: Cytotoxicity against mouse RAW264.7 cells assessed as reduction in cell viability at 50 ug/ml after 24 hrs by MTT assay; assay type: cell-based; conditions: raw264.7, 24 h
RAW264.7 [2] = test: Cytotoxicity against mouse RAW264.7 cells assessed as reduction in cell viability at 50 ug/ml preincubated for 24 hrs followed by LPS induction measured after 18 hrs by MTT assay; assay type: cell-based; conditions: raw264.7, 18 h
Mus musculus [3] = test: Antiinflammatory activity in Kunming mouse assessed as inhibition of xylene-induced ear edema at 50 mg/kg, ip pretreated for 30 mins followed by xylene challenge measured after 30 mins relative to control; assay type: functional
In short: (§1)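 Xylene-induced ear edema in mice. Compounds were given i.p. at 12.5, 25 or 50 mg/kg. Ibuprofen and indomethacin at 50 mg/kg served as reference drugs. Ear edema weight (mg) is reported as mean ± S.D., and percent inhibition is calculated against the untreated control group.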

Mus musculus [4] = test: Antiinflammatory activity in Kunming mouse assessed as inhibition of xylene-induced ear edema at 25 mg/kg, ip pretreated for 30 mins followed by xylene challenge measured after 30 mins relative to control; assay type: functional; in short: as §1
RAW264.7 [5] = test: Antiinflammatory activity against mouse RAW264.7 cells assessed as LPS-stimulated TNFalpa release at 50 ug/ml after 24 hrs by ELISA relative to LPS-treated control; assay type: functional
In short: (§2)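 Mouse RAW 264.7 macrophages were stimulated with LPS in the presence of compound, tested at […]. TNF-α and IL-6 were measured in the culture supernatants by ELISA. Cytokine content is expressed as fold of the control group, with control set at 100%. Values are mean ± S.D. of triplicate experiments.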

Mus musculus [6] = test: Antiinflammatory activity in Kunming mouse assessed as inhibition of xylene-induced ear edema at 12.5 mg/kg, ip pretreated for 30 mins followed by xylene challenge measured after 30 mins relative to control; assay type: functional; in short: as §1
RAW264.7 [7] = test: Antiinflammatory activity against mouse RAW264.7 cells assessed as decrease in LPS-stimulated TNFalpa release after 24 hrs by ELISA; assay type: functional, cell-based; in short: as §2
RAW264.7 [8] = test: Antiinflammatory activity against mouse RAW264.7 cells assessed as decrease in LPS-stimulated IL-6 release after 24 hrs by ELISA; assay type: functional, cell-based; in short: as §2
[9] = target: MAP kinase p38 (Mus musculus) (UniProt P47811+O08911+Q9WUI1+Q9Z1B7); test: Inhibition of p38 phosphorylation in mouse RAW264.7 cells incubated for 24 hrs followed by LPS-stimulation measured after 24 hrs by Western blot method; assay type: cell-based
In short: (§3)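 MAPK protein levels were determined by western blot in LPS-stimulated mouse RAW 264.7 cells. Data are means ± SD, compared with the control and LPS groups.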

Mus musculus [10] = species: Mus musculus; test: Inhibition of NFkappaB in mouse RAW264.7 cells assessed as decrease in LPS-induced degradation of IkappaB preincubated for 24 hrs followed by LPS-stimulation measured after 24 hrs by Western blot method; assay type: cell-based
In short: (§4)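 NF-κB activation in LPS-stimulated RAW 264.7 cells was assessed by western blot of phosphorylated p65 and IκB levels. Data are means ± SD, compared with the control and LPS groups.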

[11] = target: T1, Prostaglandin G/H synthase 2 (Homo sapiens) (UniProt P35354); test: Inhibition of COX-2 (unknown origin) assessed as protein/GADPH ratio at 50 ug/ml relative to control; parameters: scale not given: the % may be the effect or the level left
T1 sequence (whole entry): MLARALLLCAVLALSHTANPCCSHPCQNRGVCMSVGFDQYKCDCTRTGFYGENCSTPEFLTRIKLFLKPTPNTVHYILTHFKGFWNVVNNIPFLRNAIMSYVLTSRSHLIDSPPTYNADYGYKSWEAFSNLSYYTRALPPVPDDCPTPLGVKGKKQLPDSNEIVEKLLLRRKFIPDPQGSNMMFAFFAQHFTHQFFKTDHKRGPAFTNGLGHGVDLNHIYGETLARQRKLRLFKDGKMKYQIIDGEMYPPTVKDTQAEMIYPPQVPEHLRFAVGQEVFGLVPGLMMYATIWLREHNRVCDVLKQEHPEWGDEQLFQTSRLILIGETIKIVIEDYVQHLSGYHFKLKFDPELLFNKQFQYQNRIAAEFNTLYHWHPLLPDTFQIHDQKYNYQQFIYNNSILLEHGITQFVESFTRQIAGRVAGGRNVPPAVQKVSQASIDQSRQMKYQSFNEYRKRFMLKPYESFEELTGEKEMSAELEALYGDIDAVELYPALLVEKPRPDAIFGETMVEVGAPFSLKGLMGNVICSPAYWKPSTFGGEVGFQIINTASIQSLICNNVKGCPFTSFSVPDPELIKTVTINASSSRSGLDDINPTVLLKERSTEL

RAW264.7 [12] = test: Antiinflammatory activity against mouse RAW264.7 cells assessed as LPS-stimulated IL6 release at 25 ug/ml after 24 hrs by ELISA relative to LPS-treated control; assay type: functional; in short: as §2
RAW264.7 [13] = test: Antiinflammatory activity against mouse RAW264.7 cells assessed as LPS-stimulated IL6 release at 50 ug/ml after 24 hrs by ELISA relative to LPS-treated control; assay type: functional; in short: as §2
RAW264.7 [14] = test: Antiinflammatory activity against mouse RAW264.7 cells assessed as LPS-stimulated IL6 release at 12.5 ug/ml after 24 hrs by ELISA relative to LPS-treated control; assay type: functional; in short: as §2
[15] = target: Mitogen-activated protein kinase 3 (Mus musculus) (UniProt Q63844); test: Inhibition of ERK phosphorylation in mouse RAW264.7 cells incubated for 24 hrs followed by LPS-stimulation measured after 24 hrs by Western blot method; assay type: cell-based; in short: as §3
Mitogen-activated protein kinase 3 (Mus musculus), sequence (Q63844 whole entry): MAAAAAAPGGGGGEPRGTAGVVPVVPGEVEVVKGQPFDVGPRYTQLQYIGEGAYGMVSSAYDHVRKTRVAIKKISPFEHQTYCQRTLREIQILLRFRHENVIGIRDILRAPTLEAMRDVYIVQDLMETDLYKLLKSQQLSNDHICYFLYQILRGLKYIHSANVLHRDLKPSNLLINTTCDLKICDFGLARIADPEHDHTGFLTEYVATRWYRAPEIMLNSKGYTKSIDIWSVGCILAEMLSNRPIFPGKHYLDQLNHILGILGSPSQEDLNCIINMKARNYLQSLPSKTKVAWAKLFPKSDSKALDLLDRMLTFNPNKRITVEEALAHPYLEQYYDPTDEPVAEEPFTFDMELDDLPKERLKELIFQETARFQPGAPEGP

Mus musculus [16] = species: Mus musculus; test: Inhibition of LPS-induced NFkappaB activation in mouse RAW264.7 cells assessed as reduction p65 phosphorylation at 12.5 to 50 ug/ml preincubated for 24 hrs followed by LPS-stimulation measured after 24 hrs by Western blot method; assay type: cell-based; in short: as §4

In the case of `Clc1ccccc1Cn1c2cccc3cccc(c32)n2cnnc12`, the Activity (RAW264.7 [1]) is reported as “Non-Toxic” and the Activity (RAW264.7 [2]) is reported as “Non-Toxic”.

`Clc1ccc(Cn2c3cccc4cccc(c43)n3cnnc23)cc1` was tested, and the Activity (RAW264.7 [1]) was “Toxic”.

In the case of `CC(C)Cc1ccc(C(C)C(=O)O)cc1` (configuration not stated) [IBUPROFEN], the inhibition in vivo at 50 mg/kg (Mus musculus [3]) is reported as 28.1%.

In the case of `Fc1cccc(Cn2c3cccc4cccc(c43)n3cnnc23)c1`, the Activity (RAW264.7 [1]) is reported as “Non-Toxic” and the Activity (RAW264.7 [2]) is reported as “Non-Toxic”.

In the case of `CCCn1c2cccc3cccc(c32)n2cnnc12`, the Activity (RAW264.7 [1]) is reported as “Toxic”.

For `CCCCCCn1c2cccc3cccc(c32)n2cnnc12`, the Activity (RAW264.7 [1]) was “Toxic”.

`COc1ccc2c(c1)c(CC(=O)O)c(C)n2C(=O)c1ccc(Cl)cc1` [INDOMETHACIN] gave an inhibition in vivo at 50 mg/kg (Mus musculus [3]) of 49.4%.

With `Clc1ccc(Cn2c3cccc4cccc(c43)n3cnnc23)c(Cl)c1` the Activity (RAW264.7 [1]) was “Non-Toxic” and the Activity (RAW264.7 [2]) was “Non-Toxic”.

In the case of `Clc1cccc(Cn2c3cccc4cccc(c43)n3cnnc23)c1`, the Activity (RAW264.7 [1]) is reported as “Toxic” and the Activity (RAW264.7 [2]) is reported as “Toxic”.

For `c1ccc(Cn2c3cccc4cccc(c43)n3cnnc23)cc1`, the Activity (RAW264.7 [1]) was “Non-Toxic” and the Activity (RAW264.7 [2]) was “Non-Toxic”.

With `Cc1cccc(Cn2c3cccc4cccc(c43)n3cnnc23)c1` the Activity (RAW264.7 [1]) was “Non-Toxic”, the inhibition in vivo at 50 mg/kg (Mus musculus [3]) was 42.9% and the inhibition in vivo at 25 mg/kg (Mus musculus [4]) was 29.8%. The Activity (RAW264.7 [5]) was 146.24%, the Activity (RAW264.7 [2]) was “Non-Toxic” and the inhibition in vivo at 12.5 mg/kg (Mus musculus [6]) was 15.7%. The Activity (RAW264.7 [7]) was “Dose-dependent effect” and the Activity (RAW264.7 [8]) was “Dose-dependent effect”.

With `CCCCCCCCCCn1c2cccc3cccc(c32)n2cnnc12` the Activity (RAW264.7 [1]) was “Toxic”.

In the case of `CCCCCn1c2cccc3cccc(c32)n2cnnc12`, the Activity (RAW264.7 [2]) is reported as “Non-Toxic”.

For `CCCCCCCCCn1c2cccc3cccc(c32)n2cnnc12`, the Activity (RAW264.7 [1]) was “Toxic”.

With `CCCCn1c2cccc3cccc(c32)n2cnnc12` the Activity (RAW264.7 [1]) was “Toxic” and the Activity (RAW264.7 [2]) was “Toxic”.

In the case of `Fc1ccccc1Cn1c2cccc3cccc(c32)n2cnnc12`, the inhibition [9] is reported as “Dose-dependent effect”, the Activity (RAW264.7 [1]) is reported as “Non-Toxic” and the inhibition (Mus musculus [10]) is reported as “Dose-dependent effect”. For the same compound, the Activity [11] was 45.2%, the Activity (RAW264.7 [12]) was 68.23% and the Activity (RAW264.7 [13]) was 47.21%. For the same compound, the Activity (RAW264.7 [14]) was 71.8%, the inhibition in vivo at 50 mg/kg (Mus musculus [3]) was 49.3% and the inhibition in vivo at 25 mg/kg (Mus musculus [4]) was 35%. The inhibition [15] was “Dose-dependent effect”, the Activity (RAW264.7 [5]) was 124.87% and the Activity (RAW264.7 [2]) was “Non-Toxic”. The inhibition in vivo at 12.5 mg/kg (Mus musculus [6]) was 17.2%, the Activity (RAW264.7 [7]) was “Dose-dependent effect” and the Activity (RAW264.7 [8]) was “Dose-dependent effect”. For the same compound, the inhibition (Mus musculus [16]) was “Dose-dependent effect”.

With `Clc1cccc(Cl)c1Cn1c2cccc3cccc(c32)n2cnnc12` the Activity (RAW264.7 [1]) was “Non-Toxic” and the Activity (RAW264.7 [2]) was “Non-Toxic”.

For `Cc1ccc(Cn2c3cccc4cccc(c43)n3cnnc23)cc1`, the Activity (RAW264.7 [1]) was “Toxic”.

For `FC(F)(F)c1ccc(Cn2c3cccc4cccc(c43)n3cnnc23)cc1`, the Activity (RAW264.7 [1]) was “Toxic”.

For `Fc1ccc(Cn2c3cccc4cccc(c43)n3cnnc23)cc1`, the Activity (RAW264.7 [1]) was “Non-Toxic” and the Activity (RAW264.7 [2]) was “Non-Toxic”.

`CCCCCCCCn1c2cccc3cccc(c32)n2cnnc12` was tested, and the Activity (RAW264.7 [1]) was “Toxic” and the Activity (RAW264.7 [2]) was “Toxic”.
